Laboratory results reported in ChEMBL document CHEMBL4425103, “Diving into the Water: Inducible Binding Conformations for BRD4, TAF1(2), BRD9, and CECR2 Bromodomains” (J Med Chem, 2016).

Tests used:
Peregrin = biological target: T1, Peregrin (Homo sapiens, UniProt P55201); assay: Displacement of biotinylated JQ1 analog from recombinant His-tagged BRPF1 (unknown origin) incubated for 10 mins by TR-FRET assay
T1 sequence (P55201 whole entry): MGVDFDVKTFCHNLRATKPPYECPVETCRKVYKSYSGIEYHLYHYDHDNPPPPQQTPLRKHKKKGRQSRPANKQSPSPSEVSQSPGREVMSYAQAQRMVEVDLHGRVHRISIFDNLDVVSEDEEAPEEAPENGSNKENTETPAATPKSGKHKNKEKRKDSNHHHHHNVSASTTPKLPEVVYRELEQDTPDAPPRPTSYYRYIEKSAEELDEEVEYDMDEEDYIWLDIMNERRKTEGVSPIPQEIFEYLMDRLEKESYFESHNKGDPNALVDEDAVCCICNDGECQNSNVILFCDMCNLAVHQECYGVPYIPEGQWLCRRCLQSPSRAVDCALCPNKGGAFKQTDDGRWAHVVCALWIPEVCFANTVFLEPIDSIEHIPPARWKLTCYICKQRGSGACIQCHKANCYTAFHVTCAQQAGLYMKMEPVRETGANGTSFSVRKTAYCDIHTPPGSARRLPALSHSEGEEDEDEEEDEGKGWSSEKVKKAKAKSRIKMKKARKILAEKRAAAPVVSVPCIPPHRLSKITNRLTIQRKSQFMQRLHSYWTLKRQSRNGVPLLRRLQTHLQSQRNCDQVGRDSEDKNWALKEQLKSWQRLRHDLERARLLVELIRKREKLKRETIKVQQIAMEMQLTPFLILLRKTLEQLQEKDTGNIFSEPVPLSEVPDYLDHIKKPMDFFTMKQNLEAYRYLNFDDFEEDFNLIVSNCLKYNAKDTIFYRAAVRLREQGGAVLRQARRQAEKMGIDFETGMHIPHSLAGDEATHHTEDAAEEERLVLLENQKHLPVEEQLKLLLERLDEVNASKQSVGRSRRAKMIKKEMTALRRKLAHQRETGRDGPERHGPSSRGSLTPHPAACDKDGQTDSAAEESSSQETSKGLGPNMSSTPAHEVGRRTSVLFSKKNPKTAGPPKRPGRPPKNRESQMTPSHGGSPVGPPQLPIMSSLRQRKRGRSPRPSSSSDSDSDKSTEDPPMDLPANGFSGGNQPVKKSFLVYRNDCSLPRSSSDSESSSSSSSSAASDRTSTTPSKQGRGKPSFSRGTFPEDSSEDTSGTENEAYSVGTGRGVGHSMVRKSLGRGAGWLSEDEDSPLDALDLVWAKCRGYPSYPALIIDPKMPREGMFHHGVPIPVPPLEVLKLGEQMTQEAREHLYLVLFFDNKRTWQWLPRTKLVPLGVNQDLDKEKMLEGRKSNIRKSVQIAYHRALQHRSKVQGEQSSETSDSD
Summary of the method: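 Bromodomain, then biotinylated ligand, each added with 10 min incubation. Anti-His europium (0.2 nM) plus streptavidin-APC followed for 40 min. 10-point titrations in duplicate, at least 2 independent runs.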

[1] = tested on: T2, Chromatin remodeling regulator CECR2 (Homo sapiens), Q9BXF3 [M506I]; assay: Binding affinity to CECR2 M506I mutant (unknown origin) assessed as change in melting temperature at 10 uM by SYPRO red dye based differential scanning fluorimetry
T2 sequence (whole entry): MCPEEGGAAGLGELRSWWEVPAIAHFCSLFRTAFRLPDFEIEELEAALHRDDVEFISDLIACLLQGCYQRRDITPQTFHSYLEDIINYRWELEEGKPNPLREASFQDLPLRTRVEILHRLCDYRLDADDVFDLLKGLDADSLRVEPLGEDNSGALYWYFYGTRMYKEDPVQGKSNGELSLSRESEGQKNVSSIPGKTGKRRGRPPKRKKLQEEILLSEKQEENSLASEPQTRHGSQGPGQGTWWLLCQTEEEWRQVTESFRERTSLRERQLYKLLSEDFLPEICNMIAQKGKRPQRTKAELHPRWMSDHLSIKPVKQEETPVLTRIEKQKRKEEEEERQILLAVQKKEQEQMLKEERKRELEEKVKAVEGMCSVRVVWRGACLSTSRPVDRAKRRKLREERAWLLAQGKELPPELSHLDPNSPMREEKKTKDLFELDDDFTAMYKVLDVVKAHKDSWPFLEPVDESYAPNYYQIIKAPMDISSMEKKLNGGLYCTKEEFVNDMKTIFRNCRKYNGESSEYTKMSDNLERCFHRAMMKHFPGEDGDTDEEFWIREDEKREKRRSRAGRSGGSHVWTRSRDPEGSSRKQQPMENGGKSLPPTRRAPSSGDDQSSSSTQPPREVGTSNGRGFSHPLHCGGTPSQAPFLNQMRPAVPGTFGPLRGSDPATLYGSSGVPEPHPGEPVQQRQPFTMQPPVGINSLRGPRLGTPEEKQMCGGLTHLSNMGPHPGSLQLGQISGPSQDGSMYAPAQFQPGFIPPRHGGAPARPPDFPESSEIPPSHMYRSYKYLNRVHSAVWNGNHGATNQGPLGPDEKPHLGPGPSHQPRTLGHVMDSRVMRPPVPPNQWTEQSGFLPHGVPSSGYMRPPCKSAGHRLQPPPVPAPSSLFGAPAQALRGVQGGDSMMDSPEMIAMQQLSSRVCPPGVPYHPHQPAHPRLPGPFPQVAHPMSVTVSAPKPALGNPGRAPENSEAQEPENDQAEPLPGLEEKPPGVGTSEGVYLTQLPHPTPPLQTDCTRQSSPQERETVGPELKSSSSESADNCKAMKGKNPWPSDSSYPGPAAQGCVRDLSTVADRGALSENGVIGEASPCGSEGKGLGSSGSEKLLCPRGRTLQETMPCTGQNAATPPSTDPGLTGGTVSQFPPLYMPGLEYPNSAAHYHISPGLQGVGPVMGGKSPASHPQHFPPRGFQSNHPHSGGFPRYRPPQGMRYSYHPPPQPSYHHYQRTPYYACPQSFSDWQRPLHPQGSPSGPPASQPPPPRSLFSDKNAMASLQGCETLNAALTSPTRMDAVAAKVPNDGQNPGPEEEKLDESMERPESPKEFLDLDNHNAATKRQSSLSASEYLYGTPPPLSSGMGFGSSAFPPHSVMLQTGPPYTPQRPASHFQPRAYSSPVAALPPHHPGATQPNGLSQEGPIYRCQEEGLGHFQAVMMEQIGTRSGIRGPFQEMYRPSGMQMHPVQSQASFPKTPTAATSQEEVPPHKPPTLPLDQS
Summary of the method: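 Differential scanning fluorimetry: aggregate removed by centrifugation, then bromodomain at 4 µM final with 10X SYPRO Red, 10 µM compound and 0.2% DMSO in 20 mM HEPES pH 7.7, 100 mM NaCl. Heated 25 to 95 °C, fluorescence read at 1 °C steps. Apparent Tm taken from melt curves; mean of at least five wells for CECR2.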

Homo sapiens = organism: Homo sapiens; assay: Selectivity index, ratio of IC50 for recombinant His-tagged CBP (unknown origin) to IC50 for recombinant His-tagged CECR2 (unknown origin)
Summary of the method: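 Protein and then probe were added, 10 min each. Anti-His-europium (0.2 nM) plus SA-APC was read after 40 min. 10-point titrations (N=2), ≥2 independent runs, 4-parameter Hill fit. Index is the ratio of the two IC50s.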

## CN(C)C(=O)c1cccc(-c2cn(C)c(=O)c3[nH]ccc23)c1
Peregrin
  IC50: 1500 nM
[1]
  ΔTm: 3 °C

## C=CCn1cc(-c2cccc(C(=O)N(C)C)c2)c2cc[nH]c2c1=O
Homo sapiens
  Ratio IC50: > 10
Peregrin
  IC50: > 20000 nM
[1]
  ΔTm: 2 °C
